ChEMBL document CHEMBL1154626, “Novel, potent, and selective quinoxaline-based 5-HT(3) receptor ligands. 1. Further structure-activity relationships and pharmacological characterization” (J Med Chem, 2009)
Active and inactive are the calls of the source. No cut-off for these calls is given here.

Experiments:
Rattus norvegicus [1] = assay: Agonist activity at 5HT3 receptor in Sprague-Dawley rat assessed as induction of bradycardia at 100 ug/kg, iv measured after 5 to 30 mins post-treatment by von Bezold-Jarisch reflex test; assay type: functional
How it was run: (§1)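 Urethane-anesthetized rats, compound given iv. Agonism was scored as the compound itself evoking the von Bezold-Jarisch reflex (bradycardia). Antagonism was tested by giving the compound iv 5, 15 or 30 min before phenylbiguanide (PBG) and scoring the reduction of PBG-evoked bradycardia. ED50 is the dose giving half of the maximal bradycardia evoked by the same compound.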

[2] = target: Muscarinic acetylcholine receptor; assay: Displacement of [3H]QNB from muscarinic receptor in rat cortex
Rattus norvegicus [3] = assay: Antagonist activity at 5HT3 receptor in Sprague-Dawley rat assessed as inhibition of 1-phenylbiguanide-induced bradycardia at 100 ug/kg, iv administered 5 mins before 1-phenylbiguanide challenge measured after 5 to 30 mins post-treatment by von Bezold-Jarisch reflex test; assay type: functional; how it was run: as §1
Rattus norvegicus [4] = assay: Antagonist activity at 5HT3 receptor in Sprague-Dawley rat assessed as inhibition of 1-phenylbiguanide-induced bradycardia at 1 ug/kg, iv administered 5 mins before 1-phenylbiguanide challenge measured after 5 to 30 mins post-treatment by von Bezold-Jarisch reflex test; assay type: functional, organism-based; how it was run: as §1
[5] = target: T1, Adrenergic receptor alpha-1 (Rattus norvegicus, UniProt P15823+P23944+P43140); assay: Displacement of [3H]prazosin from adrenergic alpha1 receptor in rat cortex
T1 sequence (P15823 whole entry): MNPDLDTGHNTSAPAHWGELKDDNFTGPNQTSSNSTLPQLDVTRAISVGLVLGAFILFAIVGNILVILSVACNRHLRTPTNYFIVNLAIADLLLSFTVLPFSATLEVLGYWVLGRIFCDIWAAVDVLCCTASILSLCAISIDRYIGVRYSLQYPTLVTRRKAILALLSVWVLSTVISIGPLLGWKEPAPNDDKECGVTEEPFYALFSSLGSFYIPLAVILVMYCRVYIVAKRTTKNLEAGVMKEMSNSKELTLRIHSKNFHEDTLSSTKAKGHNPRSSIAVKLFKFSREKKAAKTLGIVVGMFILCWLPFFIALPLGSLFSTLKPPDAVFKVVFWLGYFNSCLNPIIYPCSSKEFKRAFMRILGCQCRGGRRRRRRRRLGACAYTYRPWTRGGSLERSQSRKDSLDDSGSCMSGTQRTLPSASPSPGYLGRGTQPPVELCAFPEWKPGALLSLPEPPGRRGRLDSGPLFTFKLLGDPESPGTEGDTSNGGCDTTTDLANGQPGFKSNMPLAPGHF
T1 sequence (P23944 whole entry): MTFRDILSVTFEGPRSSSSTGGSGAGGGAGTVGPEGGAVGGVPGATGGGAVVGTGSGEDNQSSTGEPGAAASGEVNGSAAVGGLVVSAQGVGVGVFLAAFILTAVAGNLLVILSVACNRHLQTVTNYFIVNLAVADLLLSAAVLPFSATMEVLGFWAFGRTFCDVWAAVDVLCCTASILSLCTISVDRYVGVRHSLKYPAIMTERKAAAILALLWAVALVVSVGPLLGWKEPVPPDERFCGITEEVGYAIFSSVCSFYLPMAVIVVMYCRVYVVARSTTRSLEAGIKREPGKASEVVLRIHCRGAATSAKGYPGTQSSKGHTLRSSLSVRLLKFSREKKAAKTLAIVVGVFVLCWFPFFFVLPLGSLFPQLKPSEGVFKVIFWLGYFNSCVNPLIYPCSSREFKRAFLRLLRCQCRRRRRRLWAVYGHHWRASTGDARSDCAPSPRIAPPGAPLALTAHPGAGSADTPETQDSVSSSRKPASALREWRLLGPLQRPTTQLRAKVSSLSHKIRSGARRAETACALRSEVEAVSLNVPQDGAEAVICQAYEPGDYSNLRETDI
T1 sequence (P43140 whole entry): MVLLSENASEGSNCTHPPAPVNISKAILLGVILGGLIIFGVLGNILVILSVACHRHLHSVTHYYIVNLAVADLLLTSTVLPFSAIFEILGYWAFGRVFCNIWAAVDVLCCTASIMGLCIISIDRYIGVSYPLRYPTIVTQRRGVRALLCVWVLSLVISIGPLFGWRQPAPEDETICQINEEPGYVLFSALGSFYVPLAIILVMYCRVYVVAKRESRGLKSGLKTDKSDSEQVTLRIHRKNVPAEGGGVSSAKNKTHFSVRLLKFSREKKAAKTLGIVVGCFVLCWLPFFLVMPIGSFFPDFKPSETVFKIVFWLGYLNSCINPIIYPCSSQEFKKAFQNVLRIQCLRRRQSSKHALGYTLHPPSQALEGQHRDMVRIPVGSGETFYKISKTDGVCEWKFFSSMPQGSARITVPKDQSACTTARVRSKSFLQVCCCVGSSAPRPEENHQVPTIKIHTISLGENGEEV

Rattus norvegicus [6] = assay: Agonist activity at 5HT3 receptor in Sprague-Dawley rat assessed as induction of bradycardia at 10 ug/kg, iv measured after 5 to 30 mins post-treatment by von Bezold-Jarisch reflex test; assay type: functional; how it was run: as §1
Rattus norvegicus [7] = assay: Antagonist activity at 5HT3 receptor in iv dosed Sprague-Dawley rat assessed as inhibition of 1-phenylbiguanide-induced bradycardia administered 5 mins before 1-phenylbiguanide challenge measured after 5 to 30 mins post-treatment by von Bezold-Jarisch reflex test; assay type: functional; how it was run: as §1
Rattus norvegicus [8] = assay: Antagonist activity at 5HT3 receptor in Sprague-Dawley rat assessed as inhibition of 1-phenylbiguanide-induced bradycardia at 10 ug/kg, iv administered 5 mins before 1-phenylbiguanide challenge measured after 5 to 30 mins post-treatment by von Bezold-Jarisch reflex test; assay type: functional; how it was run: as §1
Rattus norvegicus [9] = assay: Agonist activity at 5HT3 receptor in Sprague-Dawley rat assessed as induction of bradycardia at 1 ug/kg, iv measured after 5 to 30 mins post-treatment by von Bezold-Jarisch reflex test; assay type: functional, organism-based; how it was run: as §1
Rattus norvegicus [10] = assay: Antagonist activity at 5HT3 receptor in Sprague-Dawley rat assessed as inhibition of 1-phenylbiguanide-induced bradycardia at 50 ug/kg, iv administered 5 mins before 1-phenylbiguanide challenge measured after 5 to 30 mins post-treatment by von Bezold-Jarisch reflex test; assay type: functional; how it was run: as §1
Rattus norvegicus [11] = assay: Agonist activity at 5HT3 receptor in Sprague-Dawley rat assessed as induction of bradycardia at 50 ug/kg, iv measured after 5 to 30 mins post-treatment by von Bezold-Jarisch reflex test; assay type: functional; how it was run: as §1
[12] = target: T2, 5-hydroxytryptamine receptor 3A (Rattus norvegicus, UniProt P35563); assay: Displacement of [3H]LY278584 from 5HT3 receptor in rat cortical homogenate; conditions: read-out: Ki
T2 sequence (P35563 whole entry): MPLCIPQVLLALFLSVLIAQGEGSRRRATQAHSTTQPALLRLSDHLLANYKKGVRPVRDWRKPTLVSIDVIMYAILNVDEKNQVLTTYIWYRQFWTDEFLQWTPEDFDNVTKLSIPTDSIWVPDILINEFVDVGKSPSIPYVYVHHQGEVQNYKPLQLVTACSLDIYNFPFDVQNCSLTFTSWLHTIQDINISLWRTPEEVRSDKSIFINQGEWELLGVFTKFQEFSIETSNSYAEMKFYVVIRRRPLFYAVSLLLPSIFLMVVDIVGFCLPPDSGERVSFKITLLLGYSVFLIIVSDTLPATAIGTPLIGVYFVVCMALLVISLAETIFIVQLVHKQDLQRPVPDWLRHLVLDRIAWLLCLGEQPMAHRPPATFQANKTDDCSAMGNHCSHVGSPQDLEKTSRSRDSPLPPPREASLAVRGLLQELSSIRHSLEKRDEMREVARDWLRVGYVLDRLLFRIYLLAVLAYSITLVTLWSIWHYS
How it was run: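 Rat cortical homogenate, competition against [3H]LY278584 binding. Ki is the concentration giving half-maximal inhibition of binding, as the mean ± S.E.M. of three determinations.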

[13] = target: T3, 5-hydroxytryptamine receptor 3A (Cavia porcellus, UniProt O70212); assay: Antagonist activity at 5HT3 receptor in spontaneously beating guinea pig right atrium assessed as inhibition of serotonin-induced maximum response by noncompetitive binding assay; assay type: tissue-based, Cardiac atrium
T3 sequence (O70212 whole entry): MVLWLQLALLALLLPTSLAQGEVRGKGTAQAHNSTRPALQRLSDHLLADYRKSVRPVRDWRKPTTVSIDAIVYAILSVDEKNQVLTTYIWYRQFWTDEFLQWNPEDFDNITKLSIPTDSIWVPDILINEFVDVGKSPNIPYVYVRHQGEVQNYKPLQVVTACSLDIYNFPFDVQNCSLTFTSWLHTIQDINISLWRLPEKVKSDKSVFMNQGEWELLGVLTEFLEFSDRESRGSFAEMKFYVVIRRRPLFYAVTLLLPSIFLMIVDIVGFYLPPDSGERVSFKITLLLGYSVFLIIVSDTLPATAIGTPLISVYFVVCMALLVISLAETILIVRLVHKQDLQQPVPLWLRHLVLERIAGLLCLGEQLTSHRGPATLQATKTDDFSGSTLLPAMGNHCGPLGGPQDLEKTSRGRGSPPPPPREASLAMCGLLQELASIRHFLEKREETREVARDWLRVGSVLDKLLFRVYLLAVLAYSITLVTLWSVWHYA
How it was run: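 Spontaneously beating guinea pig right atria, exposed 30 min to test compound at 10 μM, followed by cumulative 5-HT log concentration-response curves versus control. Mean ± SEM of five to seven observations.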

[14] = target: T3, 5-hydroxytryptamine receptor 3A; assay: Agonist activity at 5HT3 receptor in voltage-stimulated guinea pig left atrium assessed as positive inotropic potency; assay type: functional, tissue-based, Cardiac atrium

| Structure (SMILES) | Activity (Rattus norvegicus [1]) [%] | Ki [2] [µM] | Activity (Rattus norvegicus [3]) | Activity (Rattus norvegicus [4]) | Ki [5] [µM] | Activity (Rattus norvegicus [6]) | ID50 (Rattus norvegicus [7]) [mg/kg] | Activity (Rattus norvegicus [8]) | Activity (Rattus norvegicus [9]) | Activity (Rattus norvegicus [10]) | Activity (Rattus norvegicus [11]) | Ki [12] [µM] | IC50 [13] | EC50 [14] |
| --- | --- | --- | --- | --- | --- | --- | --- | --- | --- | --- | --- | --- | --- | --- |
| Fc1ccc2c(c1)nc(N1CCN(Cc3c[nH]cn3)CC1)c1cccn12 | 40 | > 10 | Active | inactive | > 10 | Active | 0.01 | Active | inactive | Active | Active | – | – | – |
| c1ccc(CN2CCN(c3nc4ncccc4n4cccc34)CC2)cc1 | – | – | – | – | – | – | – | – | – | – | – | 0.0022 | Not Active | Not Active |
